Experimental data reported in PMC3501882 (Diabetes, 2012).
Residues, ends and D or L forms follow the SMILES beside them.

Legend:
[1] = assay type: physicochemical; conditions: poorly soluble peptides were used as suspensions in assays
BDC-2.5 T-cell clone = assay: IFN-γ response of T-cell clone to antigen; assay type: cell-based, NOD mouse; conditions: for IFN-γ response of BDC-2.5 to peptide (in words): increasing peptide concentrations, before and after TGase treatment, Fig. 1B, 1C
[2] = tested on: guinea pig transglutaminase; conditions: increasing putrescine 0.06–15.6 mmol/L in the reaction mixture; gel lanes 2–10
[3] = tested on: CD4 T cells from BDC-6.9 TCR-Tg mice; assay: T-cell proliferation assay; assay type: cell-based, mouse; conditions: Fig. 2A; negative control T cells
In short: (§1)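 Spleen cells from TCR-transgenic NOD mice (2–5 months old) labeled with 2.5 μmol/L CFSE. Cultured at 1 × 10^6/well with peptide antigen, medium, or anti-CD3ε 0.1 μg/mL for 4 days. Cells stained for CD4 and analysed by flow cytometry, gated on CD4/lymphocyte events. Read-out: percentage of divided cells, mean and SD per mouse over two independent experiments.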

[4] = tested on: CD4 T cells from BDC-2.5 TCR-Tg mice; assay: T-cell proliferation assay; assay type: cell-based, mouse; conditions: for Proliferative response of BDC-2.5 TCR-Tg CD4 T cells (in words): Fig. 2A, WE14 at 200 μg/mL (120 μmol/L)
In short: as §1

PD-12.4.4 T-cell clone = assay: IFN-γ response of insulin-reactive T-cell clone to antigen; assay type: cell-based, NOD mouse; conditions: for IFN-γ response of PD-12.4.4 to peptide (in words): increasing peptide concentrations, Fig. 1A, 1D

Solubility in water (in words) [1]	Compound	IFN-γ response of BDC-2.5 to peptide (in words) (BDC-2.5 T-cell clone)	Proliferative response of BDC-2.5 TCR-Tg CD4 T cells (in words) [4]	IFN-γ response of PD-12.4.4 to peptide (in words) (PD-12.4.4 T-cell clone)	further results
–	NCCCCN [putrescine]	–	–	–	Effect of putrescine on antigenicity of β-Mem positive control antigen (BDC-2.5 T-cell clone; data not shown): did not affect the antigenicity; Effect of inhibitor in TGase reaction on BDC-2.5 response to converted peptide (BDC-2.5 T-cell clone; increasing putrescine 0.06–15.6 mmol/L, Fig. 6A top, lanes 2–10): diminished T-cell responses; Effect of inhibitor on TGase-catalysed WE14 oligomerization [2]: decreasing peptide oligomerization
only poorly soluble in water	DTKVMKCVLEVISD [ChgA29–42]	not antigenic	no proliferative response	not antigenic at higher or lower peptide concentrations	Proliferative response of BDC-6.9 TCR-Tg CD4 T cells (in words) [3]: no proliferative response; Effect of TGase treatment on antigenicity of the peptide (BDC-2.5 T-cell clone; BDC-2.5 (for WE14 also BDC-10.1 and BDC-9.46), IFN-γ ELISA): did not lead to an increase of antigenicity; IFN-γ response of PD-12.4.4 to peptide at 66 μg/mL (PD-12.4.4 T-cell clone; 66 μg/mL (42 μmol/L), in the absence of TGase): very small PD-12.4.4 response
–	EKAHRPIWARMDAKK	–	responded	–	–
only poorly soluble in water	FVKQHLCGSHLVEALYLVCGERGFFYTPMS [insulin B-chain]	remain inactive	–	responded	Effect of TGase treatment on PD-12.4.4 response (PD-12.4.4 T-cell clone; Fig. 1D): not increased significantly
–	KCNTATCATQRLANFLVRSS [KS20]	remain inactive	no proliferative response	did not respond	Proliferative response of BDC-6.9 TCR-Tg CD4 T cells (in words) [3]: no proliferative response; Effect of TGase treatment of the peptide on T-cell proliferation ([4]; any peptide concentration tested, data not shown): did not alter the T-cell proliferation responses
solubilized directly in sterile water	WSRMDELAKELTAE [WE14-Q6E]	no better than unmodified WE14	–	–	–

Compound	Solubility in water (in words) [1]	IFN-γ response of BDC-2.5 to peptide (in words) (BDC-2.5 T-cell clone)	Proliferative response of BDC-2.5 TCR-Tg CD4 T cells (in words) [4]	IFN-γ response of PD-12.4.4 to peptide (in words) (PD-12.4.4 T-cell clone)	further results
CSCC[C@H](NC(=O)[C@H](CCCNC(=N)N)NC(=O)[C@H](CO)NC(=O)[C@@H](N)Cc1c[nH]c2ccccc12)C(=O)N[C@@H](CC(=O)O)C(=O)N[C@@H](CCC(N)=O)C(=O)N[C@@H](CC(C)C)C(=O)N[C@@H](C)C(=O)N[C@@H](CCCCN)C(=O)N[C@@H](CCC(=O)O)C(=O)N[C@@H](CC(C)C)C(=O)N[C@H](C(=O)N[C@@H](C)C(=O)N[C@@H](CCC(=O)O)C(=O)O)[C@@H](C)O [WE14] (H-WSRMDQLAKELTAE-OH)	solubilized directly in sterile water	–	–	–	–
